# Active and inactive are the calls of the source. The calls are words filed in the database; no cut-off is given here.
# What was measured:
# [1] = system: Plasma; assay: Dose normalized Cmax in Sprague-Dawley rat plasma at 10 mg equivalents/kg, po after 0.25 to 12 hrs; type: ADME, organism-based; conditions: in vivo
# In short: (§1)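 Male Sprague-Dawley rats given a single oral dose of 10 mg equiv/kg as a 2 mg equiv/mL solution in 10% hydroxypropyl-β-cyclodextrin. Plasma, liver, kidney, cortex, striatum and CSF levels were measured from 0.25 to 12 h. Brain tissue was taken from nonperfused brains. CSF AUCN covers 0–8 h because the elimination phase was undefined.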
# [2] = target: Kynurenine 3-monooxygenase (Homo sapiens, UniProt O15229); assay: Inhibition of KMO in human PBMC
# [3] = system: Rattus norvegicus; assay: Inhibition of KMO in Sprague-Dawley rat striatum brain microdialysate assessed as time duration for elevation in kynurenic acid level at 10 mg/kg, po by […] analysis; type: functional
# In short: (§2)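 Freely moving Sprague-Dawley rats given 10 mg/kg po, with a microdialysis probe implanted in the striatum. Dialysate was sampled over 0–240 min for free compound and for KYN, KYNA, AA and 3-HK, quantified by LC-MS/MS. Metabolite changes were compared with t = 0 min by 2-way ANOVA.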
# [4] = Tmax in Sprague-Dawley rat plasma at 10 mg equivalents/kg, po after 0.25 to 12 hrs; type: ADME, organism-based
# In short: (§3)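 Fed male Sprague-Dawley rats given a single oral dose of 10 mg equiv/kg as 2 mg equiv/mL in 10% hydroxypropyl-β-cyclodextrin. Plasma, CSF, kidney, liver, and cortex and striatum from nonperfused brains sampled from 0.25 to 12 h.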
# [5] = system: Rattus norvegicus; assay: Inhibition of KMO in Sprague-Dawley rat plasma assessed as time duration for elevation in kynurenine plasma level at 10 mg/kg, po by […] analysis; type: functional
# In short: (§4)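 Sprague-Dawley rats given a single 10 mg/kg oral dose. KYN, 3-HK, KYNA and AA were quantified in plasma by LC-MS/MS at multiple time points.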
# [6] = system: Rattus norvegicus; assay: Inhibition of KMO in po dosed Sprague-Dawley rat plasma assessed as reduction in 3-hydroxykynurenice acid plasma level by […] analysis; type: functional, organism-based
# [7] = Volume of distribution at steady state in Sprague-Dawley rat plasma at 6.2 mg equivalents/kg, iv; type: ADME, cell-free; conditions: read-out: Vdss
# In short: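 Nonfasted male Sprague-Dawley rats (300−370 g). Single iv tail-vein dose of 6.2 mg equiv/kg (1.24 mg equiv/mL in DMSO:PEG400:water 10:40:50) or oral gavage of 12 mg equiv/kg (1.20 mg equiv/mL in 10% hydroxypropyl-β-cyclodextrin). Terminal bleeds under isoflurane (N = 3) at 0.083−24 h; heparin plasma; tissues snap-frozen.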
# [8] = Half life at steady state in Sprague-Dawley rat plasma at 6.2 mg equivalents/kg, iv; type: ADME, cell-free
# [9] = Half life in Sprague-Dawley rat cortex at 10 mg equivalents/kg, po after 0.25 to 12 hrs; type: ADME, organism-based
# In short: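 Nonfasted male Sprague-Dawley rats; single oral dose 10 mg equiv/kg as 2 mg equiv/mL solution in 10% hydroxypropyl-β-cyclodextrin. Cortex taken from nonperfused brains, sampled 0.25 to 12 h after dosing. Drug measured by LC-MS/MS; half-life derived from concentration-time profile.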
# [10] = system: Liver; assay: Dose normalized AUC (0 to infinity) in Sprague-Dawley rat liver at 10 mg equivalents/kg, po after 0.25 to 12 hrs; type: ADME, organism-based; conditions: in vivo; in short: as §1
# [11] = target: Kynurenine 3-monooxygenase (Mus musculus, UniProt Q91WN4); assay: Inhibition of mouse KMO assessed as conversion of kynurenine to 3-hydroxykynurenine by LC-MS/MS analysis
# In short: (§5)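 Mitochondrial fractions from mouse or rat liver tissue used as KMO source. Conversion of kynurenine to 3-hydroxykynurenine quantified by LC-MS/MS; IC50 averaged from triplicate tests.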
# [12] = system: Brain; assay: Dose normalized AUC (0 to infinity) in BCRP knock out FVB/N mouse brain at 5 mg equivalents/kg, iv by LC-MS/MS analysis; type: ADME, organism-based; conditions: in vivo
# In short: (§6)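 Male mice given a single 5 mg equiv/kg iv bolus: FVB wild type, Bcrp(−/−), Mdr1a/b(−/−) and Mdr1a/b(−/−)/Bcrp(−/−). Brain and plasma concentration–time profiles were used to derive dose-normalized AUC (0–infinity).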
# [13] = Clearance in Sprague-Dawley rat plasma at 6.2 mg equivalents/kg, iv; type: ADME, cell-free
# [14] = system: Rattus norvegicus; assay: Inhibition of KMO in Sprague-Dawley rat striatum brain microdialysate assessed as time duration for elevation in 3-hydroxykynurenice acid level by 2-fold at 10 mg/kg, po by […] analysis; type: functional; in short: as §2
# [15] = system: Rattus norvegicus; assay: Inhibition of KMO in Sprague-Dawley rat plasma assessed as time duration for elevation in kynurenic acid plasma level at 10 mg/kg, po by […] analysis; type: functional; in short: as §4
# [16] = system: Plasma; assay: Dose normalized AUC (0 to infinity) in MDR1a knock out FVB/N mouse plasma at 5 mg equivalents/kg, iv by LC-MS/MS analysis; type: ADME, organism-based; conditions: in vivo; in short: as §6
# [17] = system: Brain; assay: Dose normalized AUC (0 to infinity) in wild-type FVB/N mouse brain at 5 mg equivalents/kg, iv by LC-MS/MS analysis; type: ADME, organism-based; conditions: in vivo; in short: as §6
# [18] = target: T1, Kynurenine 3-monooxygenase (Rattus norvegicus, UniProt O88867); assay: Inhibition of KMO in rat microglia cells; type: cell-based
# In short: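 Freshly isolated neonatal rat microglial cultures, induced to express KMO by a pro-inflammatory protocol. Exogenous KYN added; conversion to 3-HK monitored by mass spectrometry.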
# [19] = Half life in Sprague-Dawley rat plasma at 12 mg equivalents/kg, po; type: ADME, cell-free
# [20] = Half life in Sprague-Dawley rat striatum at 10 mg equivalents/kg, po after 0.25 to 12 hrs; type: ADME, organism-based; in short: as §1
# [21] = target: T1, Kynurenine 3-monooxygenase; assay: Inhibition of rat KMO assessed as conversion of kynurenine to 3-hydroxykynurenine by LC-MS/MS analysis; in short: as §5
# [22] = system: Rattus norvegicus; assay: Inhibition of KMO in Sprague-Dawley rat striatum brain microdialysate assessed as time duration for elevation in anthranilic acid level at 10 mg/kg, po by […] analysis; type: functional; in short: as §2
# [23] = Oral bioavailability in Sprague-Dawley rat plasma at 12 mg equivalents/kg
# [24] = system: Rattus norvegicus; assay: Inhibition of KMO in po dosed Sprague-Dawley rat plasma assessed as elevation in kynurenine plasma level by […] analysis; type: functional, organism-based
# [25] = system: Brain; assay: Dose normalized AUC (0 to infinity) in Sprague-Dawley rat brain at 6.2 mg equivalents/kg, iv; type: ADME, tissue-based; conditions: in vivo
# [26] = system: Brain; assay: Dose normalized Cmax in Sprague-Dawley rat brain at 6.2 mg equivalents/kg, iv; type: ADME, tissue-based; conditions: in vivo
# [27] = system: Cerebrospinal fluid; assay: Dose normalized AUC (0 to infinity) in Sprague-Dawley rat CSF at 10 mg equivalents/kg, po after 0 to 8 hrs; type: ADME, organism-based; conditions: in vivo; in short: as §1
# [28] = Half life in Sprague-Dawley rat liver at 10 mg equivalents/kg, po after 0.25 to 12 hrs; type: ADME, organism-based; in short: as §1
# [29] = system: Plasma; assay: Dose normalized Cmax in Sprague-Dawley rat plasma at 12 mg equivalents/kg, po after 1 hr; type: ADME, organism-based; conditions: in vivo
# [30] = Tmax in Sprague-Dawley rat CSF at 10 mg equivalents/kg, po after 0.25 to 12 hrs; type: ADME, organism-based, Cerebrospinal fluid; in short: as §3
# [31] = system: Rattus norvegicus; assay: Inhibition of KMO in Sprague-Dawley rat brain assessed as time duration for elevation in kynurenine plasma level at 10 mg/kg, po by […] analysis; type: functional
# T1 sequence (O88867 whole entry): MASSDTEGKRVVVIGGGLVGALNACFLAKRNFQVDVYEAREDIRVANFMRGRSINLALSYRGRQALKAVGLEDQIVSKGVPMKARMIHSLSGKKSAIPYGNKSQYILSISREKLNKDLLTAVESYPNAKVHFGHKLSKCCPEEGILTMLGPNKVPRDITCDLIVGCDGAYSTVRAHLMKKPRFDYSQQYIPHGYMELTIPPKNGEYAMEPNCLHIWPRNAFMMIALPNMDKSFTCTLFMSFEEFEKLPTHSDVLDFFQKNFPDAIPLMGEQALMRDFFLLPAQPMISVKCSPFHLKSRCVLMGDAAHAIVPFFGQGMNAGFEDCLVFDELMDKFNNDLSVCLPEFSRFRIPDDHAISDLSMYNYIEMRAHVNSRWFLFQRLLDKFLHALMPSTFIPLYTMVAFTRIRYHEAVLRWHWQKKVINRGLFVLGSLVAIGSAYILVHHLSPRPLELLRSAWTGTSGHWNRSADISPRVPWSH
# Sequence of Kynurenine 3-monooxygenase (Homo sapiens, UniProt O15229) (O15229 whole entry): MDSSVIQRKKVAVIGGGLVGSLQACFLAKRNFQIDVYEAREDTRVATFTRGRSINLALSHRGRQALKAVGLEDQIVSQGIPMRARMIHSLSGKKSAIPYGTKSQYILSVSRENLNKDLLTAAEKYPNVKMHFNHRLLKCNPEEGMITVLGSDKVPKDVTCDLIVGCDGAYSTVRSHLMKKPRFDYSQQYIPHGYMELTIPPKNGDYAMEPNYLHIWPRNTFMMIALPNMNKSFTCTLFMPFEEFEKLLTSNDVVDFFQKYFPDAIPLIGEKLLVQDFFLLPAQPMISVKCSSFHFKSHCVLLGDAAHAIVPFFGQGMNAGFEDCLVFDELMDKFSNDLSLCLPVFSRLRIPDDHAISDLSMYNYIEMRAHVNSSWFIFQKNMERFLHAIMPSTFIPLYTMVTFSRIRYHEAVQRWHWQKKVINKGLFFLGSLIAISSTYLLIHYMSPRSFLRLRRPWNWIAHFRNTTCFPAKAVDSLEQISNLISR
# Sequence of Kynurenine 3-monooxygenase (Mus musculus, UniProt Q91WN4) (Q91WN4 whole entry): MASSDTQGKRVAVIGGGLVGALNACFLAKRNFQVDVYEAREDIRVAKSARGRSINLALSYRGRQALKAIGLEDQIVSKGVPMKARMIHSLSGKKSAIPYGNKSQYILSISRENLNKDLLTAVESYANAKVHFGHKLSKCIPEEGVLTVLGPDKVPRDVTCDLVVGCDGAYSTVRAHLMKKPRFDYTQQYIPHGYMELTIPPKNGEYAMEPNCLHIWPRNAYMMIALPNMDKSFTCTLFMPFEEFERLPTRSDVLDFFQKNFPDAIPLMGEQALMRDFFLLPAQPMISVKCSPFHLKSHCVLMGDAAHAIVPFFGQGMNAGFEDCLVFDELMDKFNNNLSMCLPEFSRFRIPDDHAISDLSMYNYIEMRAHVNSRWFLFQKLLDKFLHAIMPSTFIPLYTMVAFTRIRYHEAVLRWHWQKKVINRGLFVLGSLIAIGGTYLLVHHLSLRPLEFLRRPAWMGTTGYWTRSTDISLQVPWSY
smiles,measurement,setting,value
O=C(O)c1cc(-c2ccc(OC3CC3)c(Cl)c2)ncn1,Cmax/dose,[1],2.6 µM·kg/mg
same,IC50,[2],82 nM
same,Time,[3],60 min
same,Tmax,[4],0.5 h
same,Time,[5],8 h
same,inhibition,[6],Active
same,Vd,[7],0.32 L/kg
same,half-life,[8],1.8 h
same,half-life,[9],1.9 h
same,AUC/dose,[10],20 µM·kg·h/mg
same,IC50,[11],5.1 nM
same,AUC/dose,[12],0.17 µM·kg·h/mg
same,clearance,[13],4.83 mL/min/kg
same,Time,[14],160 min
same,Time,[15],8 h
same,AUC/dose,[16],2.6 µM·kg·h/mg
same,AUC/dose,[17],0.066 µM·kg·h/mg
same,IC50,[18],72 nM
same,half-life,[19],2.4 h
same,half-life,[20],2.3 h
same,IC50,[21],4 nM
same,Time,[22],40 min
same,bioavailability,[23],64%
same,inhibition,[24],Dose-dependent effect
same,AUC/dose,[25],0.23 µM·kg·h/mg
same,Cmax/dose,[26],0.25 µM·kg/mg
same,AUC/dose,[27],0.014 µM·kg·h/mg
same,half-life,[28],2.5 h
same,Cmax/dose,[29],1.9 µM·kg/mg
same,Tmax,[30],0.5 h
same,Time,[31],>=4 hr

# — ChEMBL document CHEMBL3407478, “Development of a series of aryl pyrimidine kynurenine monooxygenase inhibitors as potential therapeutic agents for the treatment of Huntington's disease” (J Med Chem, 2015)
